{"source": "ChEMBL document CHEMBL4765317", "about": "“Novel bacterial topoisomerase inhibitors derived from isomannide” (Eur J Med Chem, 2020)", "key": {"[1]": {"system": "Staphylococcus aureus", "assay": "Antibacterial activity against methicillin-resistant Staphylococcus aureus DRL-3161 assessed as reduction in bacterial growth by CLSI based broth microdilution method", "format": "functional"}, "[2]": {"system": "Enterococcus faecium", "assay": "Antibacterial activity against Vancomycin-resistant Enterococcus faecium LSI-3340 assessed as reduction in bacterial growth by CLSI based broth microdilution method", "format": "functional"}, "[3]": {"assay": "Cytotoxicity against human HepaRG assessed as reduction in cell viability at 0.1 uM incubated for 24 hrs by Cell-Titer Glo assay", "format": "cell-based", "conditions": "HepaRG cells, read-out: INH", "in_short": "(§1)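 ATP-based viability read-out in HepaRG cells over a five-point concentration series (0.01, 0.1, 1, 10, 100 µM). Results are given as % cytotoxicity at each concentration.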"}, "[4]": {"system": "Staphylococcus aureus", "assay": "Antibacterial activity against Fluoroquinolone-resistant Staphylococcus aureus assessed as reduction in bacterial growth by CLSI based broth microdilution method", "format": "functional"}, "[5]": {"assay": "Cytotoxicity against human HepaRG assessed as reduction in cell viability at 100 uM incubated for 24 hrs by Cell-Titer Glo assay", "format": "cell-based", "conditions": "HepaRG cells, read-out: INH", "in_short": "as §1"}, "[6]": {"system": "Streptococcus pneumoniae", "assay": "Antibacterial activity against penicillin-susceptible Streptococcus pneumoniae LSI-4234 assessed as reduction in bacterial growth by CLSI based broth microdilution method", "format": "functional"}, "[7]": {"target": "T1, Sodium channel protein type 5 subunit alpha (Homo sapiens, UniProt Q14524)", "T1 sequence (Q14524 whole entry)": "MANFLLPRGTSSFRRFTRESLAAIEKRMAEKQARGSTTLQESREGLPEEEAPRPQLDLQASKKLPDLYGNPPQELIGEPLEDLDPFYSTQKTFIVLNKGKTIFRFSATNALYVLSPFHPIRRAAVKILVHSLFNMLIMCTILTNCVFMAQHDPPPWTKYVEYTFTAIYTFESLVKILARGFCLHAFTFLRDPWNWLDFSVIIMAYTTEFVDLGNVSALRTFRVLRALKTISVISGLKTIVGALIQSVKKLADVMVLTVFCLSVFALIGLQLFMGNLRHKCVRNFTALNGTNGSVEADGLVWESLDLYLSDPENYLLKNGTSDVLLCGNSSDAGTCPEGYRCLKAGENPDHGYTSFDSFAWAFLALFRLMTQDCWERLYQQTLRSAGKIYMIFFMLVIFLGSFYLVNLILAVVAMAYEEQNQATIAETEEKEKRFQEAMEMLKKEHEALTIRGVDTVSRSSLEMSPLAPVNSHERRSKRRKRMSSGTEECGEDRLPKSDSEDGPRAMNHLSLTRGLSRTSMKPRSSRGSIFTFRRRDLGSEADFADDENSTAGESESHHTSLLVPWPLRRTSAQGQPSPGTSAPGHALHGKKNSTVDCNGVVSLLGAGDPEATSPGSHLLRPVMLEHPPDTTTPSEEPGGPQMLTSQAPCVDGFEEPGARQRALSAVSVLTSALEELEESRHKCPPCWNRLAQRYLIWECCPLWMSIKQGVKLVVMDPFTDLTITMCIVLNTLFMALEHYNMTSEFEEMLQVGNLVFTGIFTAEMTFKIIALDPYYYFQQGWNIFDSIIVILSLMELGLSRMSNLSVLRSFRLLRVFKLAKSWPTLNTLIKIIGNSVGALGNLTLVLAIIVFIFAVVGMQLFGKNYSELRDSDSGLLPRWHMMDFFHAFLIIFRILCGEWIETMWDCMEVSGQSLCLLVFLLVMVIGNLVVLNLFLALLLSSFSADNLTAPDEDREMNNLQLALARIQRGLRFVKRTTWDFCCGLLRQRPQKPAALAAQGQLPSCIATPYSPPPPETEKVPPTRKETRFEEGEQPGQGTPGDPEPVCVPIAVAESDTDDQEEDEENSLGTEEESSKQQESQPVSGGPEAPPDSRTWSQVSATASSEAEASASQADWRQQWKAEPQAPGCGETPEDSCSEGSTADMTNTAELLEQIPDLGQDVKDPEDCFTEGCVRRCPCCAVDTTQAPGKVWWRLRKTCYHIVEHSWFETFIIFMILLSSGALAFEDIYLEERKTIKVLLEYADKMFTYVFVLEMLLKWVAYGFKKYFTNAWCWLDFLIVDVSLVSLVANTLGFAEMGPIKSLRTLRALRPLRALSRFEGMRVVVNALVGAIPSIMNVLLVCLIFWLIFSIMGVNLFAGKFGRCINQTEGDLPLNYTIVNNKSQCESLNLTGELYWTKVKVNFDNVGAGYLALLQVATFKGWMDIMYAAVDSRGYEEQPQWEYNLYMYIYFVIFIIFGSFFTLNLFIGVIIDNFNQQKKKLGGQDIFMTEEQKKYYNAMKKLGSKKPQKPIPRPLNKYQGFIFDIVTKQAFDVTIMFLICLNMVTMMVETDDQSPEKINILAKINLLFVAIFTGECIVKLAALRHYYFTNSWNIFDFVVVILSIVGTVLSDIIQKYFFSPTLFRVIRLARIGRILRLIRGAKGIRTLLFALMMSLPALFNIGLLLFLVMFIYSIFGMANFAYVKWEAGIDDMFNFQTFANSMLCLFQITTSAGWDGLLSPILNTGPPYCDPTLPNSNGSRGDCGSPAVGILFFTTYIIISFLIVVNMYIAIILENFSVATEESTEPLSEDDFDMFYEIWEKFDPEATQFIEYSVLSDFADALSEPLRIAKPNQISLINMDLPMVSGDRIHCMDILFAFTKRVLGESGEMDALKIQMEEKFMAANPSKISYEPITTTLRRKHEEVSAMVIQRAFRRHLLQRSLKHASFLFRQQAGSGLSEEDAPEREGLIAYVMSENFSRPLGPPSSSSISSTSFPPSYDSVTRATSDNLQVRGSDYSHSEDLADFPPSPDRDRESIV", "assay": "Activation of recombinant human Nav1.5 late expressed in human HEK293 cells assessed as activation of late current at 3 uM by automated Qpatch clamp assay relative to control", "format": "ADME, cell-based", "conditions": "hek293, 3 µM", "in_short": "(§2)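 Part of an eight-assay CiPA panel run in duplicate on an automated QPatch HT patch-clamp system at 3, 30 and 100 µM. Test compound came from a 30 mM DMSO stock. Records were filtered for seal quality, seal drop and current amplitude, and mean percent values are reported.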"}, "[8]": {"assay": "Cytotoxicity against human HepaRG assessed as reduction in cell viability at 10 uM incubated for 24 hrs by Cell-Titer Glo assay", "format": "cell-based", "conditions": "HepaRG cells, read-out: INH", "in_short": "as §1"}, "[9]": {"system": "Staphylococcus aureus", "assay": "Antibacterial activity against Staphylococcus aureus ATCC 29213 assessed as reduction in bacterial growth by CLSI based broth microdilution method", "format": "functional"}, "[10]": {"target": "Voltage-gated inwardly rectifying potassium channel KCNH2 (Homo sapiens, UniProt Q12809)", "sequence (Q12809 whole entry)": "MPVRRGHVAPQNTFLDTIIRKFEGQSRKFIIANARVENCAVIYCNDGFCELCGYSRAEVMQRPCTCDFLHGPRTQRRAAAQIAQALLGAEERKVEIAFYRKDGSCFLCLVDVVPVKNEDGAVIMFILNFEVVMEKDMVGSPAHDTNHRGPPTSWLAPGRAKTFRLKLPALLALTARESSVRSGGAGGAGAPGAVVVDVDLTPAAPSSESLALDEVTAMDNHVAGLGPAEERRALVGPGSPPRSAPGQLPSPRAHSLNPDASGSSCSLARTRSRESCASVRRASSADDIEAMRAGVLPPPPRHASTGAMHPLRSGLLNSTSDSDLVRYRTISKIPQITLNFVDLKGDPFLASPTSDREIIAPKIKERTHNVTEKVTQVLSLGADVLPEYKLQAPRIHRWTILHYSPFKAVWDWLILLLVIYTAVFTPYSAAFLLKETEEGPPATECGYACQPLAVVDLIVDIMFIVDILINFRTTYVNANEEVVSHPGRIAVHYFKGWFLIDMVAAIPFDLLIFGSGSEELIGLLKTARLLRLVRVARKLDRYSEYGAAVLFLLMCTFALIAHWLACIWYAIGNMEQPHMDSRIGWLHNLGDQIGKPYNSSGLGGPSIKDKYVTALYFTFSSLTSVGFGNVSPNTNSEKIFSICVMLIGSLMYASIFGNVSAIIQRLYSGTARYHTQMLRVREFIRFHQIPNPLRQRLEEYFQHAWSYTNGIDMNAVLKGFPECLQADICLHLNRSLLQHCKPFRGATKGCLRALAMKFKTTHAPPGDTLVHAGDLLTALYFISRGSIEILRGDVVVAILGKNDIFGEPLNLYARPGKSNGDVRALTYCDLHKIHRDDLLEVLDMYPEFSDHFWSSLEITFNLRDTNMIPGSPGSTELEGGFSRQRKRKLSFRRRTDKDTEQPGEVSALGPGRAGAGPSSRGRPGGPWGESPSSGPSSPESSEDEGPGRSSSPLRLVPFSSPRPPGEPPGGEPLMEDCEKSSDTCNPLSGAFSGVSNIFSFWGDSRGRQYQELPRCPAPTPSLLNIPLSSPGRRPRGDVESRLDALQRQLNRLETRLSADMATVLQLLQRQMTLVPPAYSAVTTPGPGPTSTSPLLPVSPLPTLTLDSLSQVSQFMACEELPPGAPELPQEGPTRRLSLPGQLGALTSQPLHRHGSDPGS", "assay": "Inhibition of human ERG"}, "[11]": {"target": "KCNQ1 (Homo sapiens, UniProt P51787)", "sequence (P51787 whole entry)": "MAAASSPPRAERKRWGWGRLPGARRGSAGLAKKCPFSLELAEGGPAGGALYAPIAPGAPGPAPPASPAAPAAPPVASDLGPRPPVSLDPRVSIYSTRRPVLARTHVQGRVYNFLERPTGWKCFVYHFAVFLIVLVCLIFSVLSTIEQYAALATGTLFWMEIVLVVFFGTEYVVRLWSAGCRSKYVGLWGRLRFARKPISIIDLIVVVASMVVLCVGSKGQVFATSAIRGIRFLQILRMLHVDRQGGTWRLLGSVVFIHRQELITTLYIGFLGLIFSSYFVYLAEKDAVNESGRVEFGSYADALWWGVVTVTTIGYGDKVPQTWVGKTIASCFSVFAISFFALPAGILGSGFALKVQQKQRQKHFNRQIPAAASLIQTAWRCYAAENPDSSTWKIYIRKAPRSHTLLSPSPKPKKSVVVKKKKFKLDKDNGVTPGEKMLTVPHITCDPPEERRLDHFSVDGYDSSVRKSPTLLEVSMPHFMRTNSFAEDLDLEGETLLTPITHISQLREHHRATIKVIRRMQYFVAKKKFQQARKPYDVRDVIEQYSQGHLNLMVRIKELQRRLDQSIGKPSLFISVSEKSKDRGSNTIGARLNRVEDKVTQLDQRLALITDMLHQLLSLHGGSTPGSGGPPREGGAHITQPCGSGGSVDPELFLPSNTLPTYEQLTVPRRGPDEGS", "assay": "Inhibition of recombinant human KCNQ1 expressed in CHO-K1 cells at 3 uM by automated Qpatch clamp assay relative to control", "format": "ADME, cell-based", "conditions": "CHO-K1 cells expressing recombinant human KCNQ1", "in_short": "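KCNQ1/hminK current recorded in duplicate on an automated QPatch HT at 3, 30 and 100 µM, from a 30 mM DMSO stock. Records were filtered for seal quality, seal drop and current amplitude. Peak outward current was evoked by a step to 60 mV. Block is the test-compound amplitude divided by control, where control is the mean over 15 s at the end of the control period. Chromanol 293B was the positive control.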"}, "[12]": {"target": "Sodium channel protein type 2 subunit alpha (Homo sapiens) (UniProt Q99250)", "assay": "Inhibition of recombinant human full length Nav1.2 expressed in CHO-K1 cells at 100 uM by manual patch clamp assay relative to control", "format": "cell-based", "in_short": "(§3)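 Off-target screen against a panel of 44 receptors, enzymes and transporters, run in duplicate at a single 100 µM concentration. Results are given as % inhibition. No concentration-response follow-up was done.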"}, "[13]": {"target": "CYP2C19 (Homo sapiens, UniProt P33261)", "assay": "Inhibition of human liver microsome CYP2C19 at 10 uM in presence of NADPH incubated for 10 to 30 mins by LC-MS-MS analysis", "format": "ADME", "conditions": "human liver microsomes, time 10-30 min"}, "[14]": {"assay": "Metabolic stability in mouse liver microsomes assessed as half life at 10 uM incubated for 5 mins followed by NADPH addition and measured upto 60 mins by LC-MS analysis", "format": "ADME, Microsome", "conditions": "time 65 min"}, "[15]": {"target": "T1, Sodium channel protein type 5 subunit alpha", "assay": "Activation of recombinant human Nav1.5 late expressed in human HEK293 cells assessed as activation of late current at 30 uM by automated Qpatch clamp assay relative to control", "format": "ADME, cell-based", "conditions": "hek293, 30 µM", "in_short": "as §2"}, "[16]": {"target": "Histamine H2 receptor (Homo sapiens) (UniProt P25021)", "sequence (P25021 whole entry)": "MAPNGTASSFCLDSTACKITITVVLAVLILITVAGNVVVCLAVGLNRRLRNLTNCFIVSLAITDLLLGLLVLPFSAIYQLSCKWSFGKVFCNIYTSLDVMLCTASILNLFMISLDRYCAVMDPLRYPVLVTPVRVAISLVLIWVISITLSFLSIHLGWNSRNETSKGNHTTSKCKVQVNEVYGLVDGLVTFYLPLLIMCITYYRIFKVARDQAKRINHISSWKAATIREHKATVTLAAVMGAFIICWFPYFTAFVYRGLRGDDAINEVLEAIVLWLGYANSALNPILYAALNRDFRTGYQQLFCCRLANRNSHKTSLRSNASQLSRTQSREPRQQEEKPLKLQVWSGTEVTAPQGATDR", "assay": "Inhibition of recombinant human full length histamine H2 receptor expressed in CHO-K1 cells using [125I] Aminopotentidine as […] at 100 uM incubated for 120 mins by scintillation counting method relative to control", "format": "cell-based", "in_short": "as §3"}, "[17]": {"target": "Cytochrome P450 3A4 (Homo sapiens, UniProt P08684)", "sequence (P08684 whole entry)": "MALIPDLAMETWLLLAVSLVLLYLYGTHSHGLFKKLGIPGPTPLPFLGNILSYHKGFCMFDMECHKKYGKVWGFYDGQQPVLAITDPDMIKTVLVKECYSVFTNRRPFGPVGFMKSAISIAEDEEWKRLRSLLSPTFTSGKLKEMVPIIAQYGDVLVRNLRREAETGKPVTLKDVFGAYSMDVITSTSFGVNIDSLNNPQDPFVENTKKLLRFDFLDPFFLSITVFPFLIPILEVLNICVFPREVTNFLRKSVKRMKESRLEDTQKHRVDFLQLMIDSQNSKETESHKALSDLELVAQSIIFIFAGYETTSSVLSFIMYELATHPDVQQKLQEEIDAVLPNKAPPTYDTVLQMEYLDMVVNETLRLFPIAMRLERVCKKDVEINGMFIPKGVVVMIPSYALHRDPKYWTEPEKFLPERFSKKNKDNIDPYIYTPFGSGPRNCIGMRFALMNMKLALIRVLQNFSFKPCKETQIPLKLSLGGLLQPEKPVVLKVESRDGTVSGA", "assay": "Inhibition of human liver microsome CYP3A4 in presence of NADPH incubated for 10 to 30 mins by LC-MS-MS analysis", "format": "ADME, microsomes"}, "[18]": {"target": "T1, Sodium channel protein type 5 subunit alpha", "assay": "Activation of recombinant human Nav1.5 late expressed in human HEK293 cells assessed as activation of late current at 100 uM by automated Qpatch clamp assay relative to control", "format": "ADME, cell-based", "conditions": "hek293, 100 µM", "in_short": "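Part of an eight-assay CiPA cardiac ion channel panel run in duplicate on a QPatch HT automated patch-clamp system. Compound was prepared as a 30 mM DMSO stock and tested at 3, 30 and 100 µM. Recordings were filtered for seal quality, seal drop and current amplitude, and results are reported as mean percent values.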"}, "[19]": {"target": "T2, CYP3A4 (Homo sapiens, UniProt P08684)", "T2 sequence (P08684 whole entry)": "as above", "assay": "Residual activity of human liver microsome CYP3A4 at 0.3 uM in presence of NADPH incubated for 10 to 30 mins by LC-MS-MS analysis", "conditions": "human liver microsomes"}, "[20]": {"system": "Staphylococcus aureus", "assay": "Antibacterial activity against Staphylococcus aureus harboring DNA gyrase D83N mutant assessed as reduction in bacterial growth by CLSI based broth microdilution method", "format": "functional", "in_short": "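MIC against an isogenic NBTI-resistant daughter strain carrying a D83N substitution in DNA gyrase, originally selected under NBTI pressure from multidrug-resistant MRSA isolate 3527. CLSI broth microdilution was used, with values in µg/mL.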"}, "[21]": {"target": "Nav1.5 (late current) (Homo sapiens, UniProt Q14524)", "assay": "Inhibition of recombinant human Nav1.5 late expressed in human HEK293 cells at 100 uM in presence of ATXII by automated Qpatch clamp assay relative to control", "format": "ADME, cell-based", "conditions": "HEK293 cells expressing recombinant human Nav1.5", "in_short": "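Part of an eight-assay CiPA panel run on a QPatch HT automated patch clamp at 3, 30 and 100 µM, in duplicate. The test compound came from a 30 mM DMSO stock. Data were filtered for seal quality, seal drop and current amplitude, and reported as mean percent inhibition.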"}, "[22]": {"assay": "Inhibition of Staphylococcus aureus topoisomerase IV using kDNA as substrate incubated for 30 mins by gel electrophoresis analysis", "conditions": "read-out: IC50"}, "[23]": {"target": "T2, CYP3A4", "assay": "Residual activity of human liver microsome CYP3A4 at 1 uM in presence of NADPH incubated for 10 to 30 mins by LC-MS-MS analysis", "conditions": "human liver microsomes"}, "[24]": {"system": "Enterococcus faecium", "assay": "Antibacterial activity against Vancomycin-susceptible Enterococcus faecium DRL-4193 assessed as reduction in bacterial growth by CLSI based broth microdilution method", "format": "functional"}, "[25]": {"assay": "Cytotoxicity against human HepaRG assessed as reduction in cell viability at 1 uM incubated for 24 hrs by Cell-Titer Glo assay", "format": "cell-based", "conditions": "HepaRG cells, read-out: INH", "in_short": "as §1"}, "[26]": {"assay": "Metabolic stability in human liver microsomes assessed as half life at 10 uM incubated for 5 mins followed by NADPH addition and measured upto 60 mins by LC-MS analysis", "format": "ADME, Microsome", "conditions": "time 65 min"}}, "data": [{"smiles": "COc1ccc2ncc(F)c(CC[C@@]3(O)CO[C@@H]4[C@@H](NCc5cc6c(cn5)OCCO6)CO[C@@H]43)c2n1", "values": [{"measurement": "MIC", "setting": "[1]", "value": 1, "unit": "µg/mL"}, {"measurement": "MIC", "setting": "[2]", "value": 0.25, "unit": "µg/mL"}, {"measurement": "cytotoxicity at 24 h, 0.1 µM", "setting": "[3]", "value": 4, "unit": "%"}, {"measurement": "MIC90", "setting": "[4]", "value": 2, "unit": "µg/mL"}, {"measurement": "cytotoxicity at 24 h, 100 µM", "setting": "[5]", "value": 14, "unit": "%"}, {"measurement": "MIC", "setting": "[6]", "value": "≤ 0.12", "unit": "µg/mL"}, {"measurement": "Activity", "setting": "[7]", "value": 3.4, "unit": "%"}, {"measurement": "cytotoxicity at 24 h, 10 µM", "setting": "[8]", "value": 8, "unit": "%"}, {"measurement": "MIC", "setting": "[9]", "value": 1, "unit": "µg/mL"}, {"measurement": "IC50", "setting": "[10]", "value": 66, "unit": "µM"}, {"measurement": "inhibition at 3 µM", "setting": "[11]", "value": -2.9, "unit": "%"}, {"measurement": "inhibition", "setting": "[12]", "value": 78, "unit": "%"}, {"measurement": "inhibition at 10 µM", "setting": "[13]", "value": "< 50", "unit": "%"}, {"measurement": "half-life at 10 µM", "setting": "[14]", "value": 3, "unit": "min"}, {"measurement": "Activity", "setting": "[15]", "value": 7.7, "unit": "%"}, {"measurement": "inhibition", "setting": "[16]", "value": 51, "unit": "%"}, {"measurement": "IC50", "setting": "[17]", "value": "> 10", "unit": "µM"}, {"measurement": "Activity", "setting": "[18]", "value": 17, "unit": "%"}, {"measurement": "residual activity at 0.3 µM", "setting": "[19]", "value": 89.9, "unit": "%"}, {"measurement": "MIC", "setting": "[20]", "value": 2, "unit": "µg/mL"}, {"measurement": "inhibition at 100 µM", "setting": "[21]", "value": 50.9, "unit": "%"}, {"measurement": "IC50", "setting": "[22]", "value": 7.4, "unit": "µM"}, {"measurement": "residual activity at 1 µM", "setting": "[23]", "value": 60.4, "unit": "%"}, {"measurement": "MIC", "setting": "[24]", "value": 2, "unit": "µg/mL"}, {"measurement": "cytotoxicity at 24 h, 1 µM", "setting": "[25]", "value": 9, "unit": "%"}, {"measurement": "half-life at 10 µM", "setting": "[26]", "value": 6, "unit": "min"}]}]}
